Measured values from different studies.
Compare with care: the assays were run in different laboratories.
Target: Serine/threonine-protein kinase Sgk2 (SGK2, Homo sapiens, UniProt Q9HBY8)
Sequence (Q9HBY8 1-367, as in one of the studies): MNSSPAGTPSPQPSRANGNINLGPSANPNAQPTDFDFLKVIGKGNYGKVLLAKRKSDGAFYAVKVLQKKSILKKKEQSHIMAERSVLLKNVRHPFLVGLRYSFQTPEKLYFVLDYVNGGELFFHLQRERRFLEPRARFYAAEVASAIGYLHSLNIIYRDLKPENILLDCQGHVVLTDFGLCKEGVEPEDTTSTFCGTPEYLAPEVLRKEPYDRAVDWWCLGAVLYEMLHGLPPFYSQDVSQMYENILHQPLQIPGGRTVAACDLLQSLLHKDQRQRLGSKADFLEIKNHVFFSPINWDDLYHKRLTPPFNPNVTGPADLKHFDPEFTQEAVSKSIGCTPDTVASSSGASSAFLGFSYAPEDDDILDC

SMILES	assay	conditions	quantity	result
CCN(CC)CCNC(=O)c1c(C)[nH]c(/C=C2\C(=O)Nc3ccc(F)cc32)c1C	enzyme activity, inhibitor	0.3 µM	inhibition	4%
Cc1nccc(COC(=O)N2C[C@@H]3[C@@H](CNC(=O)c4ccc5[nH]nnc5c4)[C@@H]3C2)n1	cell-free assay, competition with immobilised ligand	1 µM	remaining binding	100%
O=C1Nc2ccc(Cl)cc2C1=Cc1cc(Cl)c(O)c(Cl)c1	cell-free assay	0.5 µM	remaining signal	89.2%
CCCOc1ccc(OC)c(F)c1C(=O)c1ccc(C(=O)N[C@@H]2CNC[C@H]2NC(=O)c2ccc3[nH]ncc3c2)cc1	enzyme activity, inhibitor	10 µM	remaining activity	1%
COc1cc2ncnc(Nc3ccc(Oc4ccccc4)c(C)c3C)c2cc1OC	enzyme activity, inhibitor	1 µM	inhibition	0%
CNC(=O)c1cc(Oc2ccc(NC(=O)Nc3ccc(Cl)c(C(F)(F)F)c3)cc2)ccn1	enzyme activity, inhibitor	10 µM	inhibition	-2%
COc1cc(Cl)c(C(=O)N[C@@H](CN[C@H]2CC[C@@H](N)CC2)Cc2ccc(C#N)cc2)cc1-c1ccc(CN[C@H](C)c2ccc(C)cc2)o1	enzyme activity, inhibitor	1 µM	remaining activity	82%
CSc1cccnc1N1CCN(Cc2nc3ccccc3[nH]2)CC1	cell-free assay, competition with immobilised ligand	1 µM	remaining binding	81%
CN1CC(Oc2cnc(C#N)cc2-c2ccn3nc(NC(=O)C4CC4)cc3c2)C1	enzyme activity, inhibitor	1 µM	inhibition	-2%
CN([C@@H]1CCc2c(CC(=O)O)c3cc(S(C)(=O)=O)ccc3n2C1)S(=O)(=O)c1ccc(F)cc1	cell-free assay, competition with immobilised ligand	1 µM	remaining binding	100%
Cc1cnc(NC2CCOCC2)nc1-n1cnc(C(=O)NC(CN)c2cc(F)cc(Cl)c2)c1 (stereo not shown)	enzyme activity, inhibitor, radiometric	1 µM	remaining activity	25%
Nc1c(C(=O)NCc2ccc(C(=O)NCCCC3CCCCC3)cc2)cnn1-c1ccccc1	cell-free assay, competition with immobilised ligand	0.1 µM	remaining binding	72%
O=C(Nc1cnn(-c2csc(C(=O)NC3COC3)c2)c1)Nc1c(F)cccc1Cl	enzyme activity, inhibitor	5 µM	remaining activity	88.6%
CC(C)(O)[C@H]1CC[C@H](Nc2ccc3ncc(-c4cccc(C(F)(F)F)c4)n3n2)CC1	enzyme activity, inhibitor	1 µM	remaining activity	96.1%
O=C1NC(=O)c2cc(Nc3ccc(F)cc3)c(Nc3ccc(F)cc3)cc21	cell-free assay	0.5 µM	remaining signal	99.7%
CC(C)(C)c1nc(-c2cccc(NS(=O)(=O)c3c(F)cccc3F)c2F)c(-c2ccnc(N)n2)s1	enzyme activity, inhibitor, radiometric	1 µM	remaining activity	101%
Nc1cnc(N2CCc3cc(S(=O)(=O)Nc4c(F)cc(Cl)cc4F)cc(N4CCCC4=O)c32)nc1	cell-free assay, competition with immobilised ligand	1 µM	remaining binding	76%
Cc1ccc(Nc2nccc(N(C)c3ccc4c(C)n(C)nc4c3)n2)cc1S(N)(=O)=O	enzyme activity, inhibitor	0.3 µM	inhibition	5%
NS(=O)(=O)c1cc(NC(=O)C2(c3ccccc3Cl)CC2)ccc1Oc1cccc(Cl)c1	cell-free assay, competition with immobilised ligand	1 µM	remaining binding	100%
Cn1cnc(Br)c1C1=CN(c2ncnc3[nH]cnc23)CCS1	enzyme activity, inhibitor, radiometric	50 nM	inhibition	20.8%
O=C1CCc2cc(Nc3cc(OC4CCOCC4)c([N+](=O)[O-])cc3Cl)ccc2N1	cell-free assay, competition with immobilised ligand	1 µM	remaining binding	80%
Cc1sc(C(=O)NC2COC2)cc1-n1cc(NC(=O)Nc2c(F)cccc2Cl)cn1	enzyme activity, inhibitor	10 µM	remaining activity	97.2%
